Compound activity: PubChem, Sanford-Burnham Center for Chemical Genomics
C8 TRAIL sens: sensitizes caspase-8 expressing cells to TRAIL; AID 624354; NB7+C8 cells + TRAIL, ATPlite viability luminescence; 360,000 compounds, 1% hits; inhibition (viability loss, TRAIL sensitization), % at 10 µM;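 active = compounds causing at least 50% loss of cell viability in the single-dose screen, relative to plate controls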
FLuc act counter: firefly luciferase counter-screen for stimulation assays. P08659. ATPlite luciferase biochemical, luminescence, 10 min; 0 = ATP-free wells, 1 = DMSO control. activation factor at 10 µM. 200,000 tested, under 10 active;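 active = luciferase activation factor, scaled between plate controls, of at least 2 with compound at 10 µM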
Target sequence (P08659 whole entry, looked up): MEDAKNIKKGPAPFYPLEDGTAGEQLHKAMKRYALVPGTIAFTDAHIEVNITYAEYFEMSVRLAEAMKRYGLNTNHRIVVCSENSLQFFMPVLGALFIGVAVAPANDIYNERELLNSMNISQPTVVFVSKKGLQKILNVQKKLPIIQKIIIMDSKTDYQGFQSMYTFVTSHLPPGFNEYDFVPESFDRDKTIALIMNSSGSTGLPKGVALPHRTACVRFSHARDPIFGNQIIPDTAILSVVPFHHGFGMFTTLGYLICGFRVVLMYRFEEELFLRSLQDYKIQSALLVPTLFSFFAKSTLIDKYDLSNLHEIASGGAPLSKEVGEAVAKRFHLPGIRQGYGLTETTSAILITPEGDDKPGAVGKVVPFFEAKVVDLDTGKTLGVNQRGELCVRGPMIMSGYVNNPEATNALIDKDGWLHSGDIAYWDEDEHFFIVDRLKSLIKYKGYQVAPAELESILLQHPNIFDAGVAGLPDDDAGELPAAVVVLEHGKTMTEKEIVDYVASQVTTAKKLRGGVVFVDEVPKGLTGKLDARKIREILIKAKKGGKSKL
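Assay system – cell-free luciferase reagent · Medium – PBS-based ATP solution · Dosing – test compounds dosed from 2 mM stocks in 100% DMSO · Timing – 10 min, room temperature · Technique – light output (luminescence) · Measure – luminescence gain marking luciferase activators · Controls – No-ATP low control, compound-free enzyme-plus-ATP high control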
FLuc inh counter: counter-screen for luciferase assay inhibitors: firefly luciferase inhibition; AID 1006; inhibition, % at 10 µM; ATPLite firefly luciferase biochemical luminescence, 10 min; P08659; 200,000 compounds, 1.5% hits;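 active = inhibition above about 50% when tested at 10 µM, limit read from the data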
PPC-1+TRAIL kill: compounds killing PPC-1 cancer cells with TRAIL present (potentiator screen, no TRAIL-free arm). 220,000 compounds, 0.41% hits. AID 1443. cell killing (% activity), % at 4 µM or 5 µM. PPC-1 cells + TRAIL, ATPLite viability luminescence;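 active = cell killing above 50% in the first pass at 4 µM, then a duplicate retest at 5 µM averaging 50% or more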
Hits are given with their value; n = inactive; x = not tested or not shown. Sampled rows, rich in hits. Any-hit rate of the full collection: about 1.6%.

SMILES	C8 TRAIL sens	FLuc act counter	FLuc inh counter	PPC-1+TRAIL kill
CN(C)c1ccc(-c2nc3cc(N)ccc3o2)cc1	83	x	x	x
CCOc1cc(/C=N/N=C(N)N)ccc1OCc1ccc(Cl)cc1	87	n	n	50
COc1ccccc1-c1nnc(-c2ccc(C)cc2)o1	53.1	x	x	x
Brc1cccc(C=Nc2cccc3ncccc23)c1	n	x	x	x
Cn1c(Cl)nc2ccccc21	n	n	n	n
CCC(=O)c1ccc(OCC(=O)OCC(=O)N2CCCc3ccccc32)cc1	88	x	x	x
Cc1c(C(=O)NCC2CCCO2)oc2ccc3c(c12)C(=O)CC(C)(C)O3 (configuration not stated)	n	n	67	n
Cc1cc(C)nc(N/C(=N\S(=O)(=O)Cc2ccccc2)Nc2ccccc2Br)n1	n	n	n	n
C/C(=N\OC(=O)c1c(-c2c(F)cccc2Cl)noc1C)c1nccs1	n	n	n	n
Cc1cc(C(=O)CSc2nnc3ccccn23)c(C)n1-c1ccccc1	53	n	75	n
CN(C)c1ccc(/C=C2/NC(=O)NC2=O)cc1	n	n	72.7	n
COc1ccc(NS(=O)(=O)c2cc(NC(=O)c3ccccc3)ccc2N2CCOCC2)cc1	n	x	x	x
c1ccc(-c2cn3nc4c(nc3n2)CCCC4)cc1	n	n	86	n
CN(C)/C=N/c1sc2c(c1C#N)CCC2	n	n	n	n
COc1cccc(CNC(=O)CCC2CCCN(C(=O)c3ccoc3)C2)c1 (configuration not stated)	n	n	n	n
CC1(C)N=C(N)N=C(N)N1c1cccc(C#N)c1	82	x	x	x
N/C(Cc1ccc(Cl)cc1)=N\OC(=O)CCc1ccccc1	n	x	x	x
Cc1ccc(NC(=O)[C@H](Cc2c[nH]c3ccccc23)NC(=O)[C@@H]2Cc3ccccc3CN2)c(C)c1	n	x	x	x
COc1ccc2c(c1OC)C(=O)N(c1nccs1)C2	n	n	n	n
O=C(/C=C/c1ccccc1Br)c1ccc2c(c1)OCO2	n	x	x	x
O=C(O)c1cc(/C=C/c2ccc(N3CCOCC3)c([N+](=O)[O-])c2)nc2ccccc12	64.2	x	x	n
Cc1nc(SCC(=O)Nc2nccs2)c(C#N)c(C)c1C	80	x	x	x
Cc1ccc(NC(=O)c2ccc(N/N=C/c3cccc(O)c3)c([N+](=O)[O-])c2)cc1	n	n	n	53
Cc1ccc(C(=O)Nc2nc3ccc(S(C)(=O)=O)cc3s2)o1	n	n	74	n
CN(C)CCCN(C(=O)c1ccc(S(=O)(=O)N2CCc3ccccc32)cc1)c1nc2ccc(F)cc2s1	n	x	x	x
SMILES	C8 TRAIL sens	FLuc act counter	FLuc inh counter	PPC-1+TRAIL kill
O=S(=O)(NCc1ccccn1)c1cc(C(F)(F)F)ccc1Cl	n	n	n	n
O=c1ccnc(SCCC(F)=C(F)F)[nH]1	n	n	n	n
COc1ccccc1C/C(N)=N/OC(=O)c1ccc2c(c1)OCO2	n	n	n	n
CCn1c(C)nc2cc(NC(=O)Nc3cccc(C(C)=O)c3)ccc21	56	x	x	x
CC1=NNC(=O)C1CC(=O)N/N=C/C(Br)=C/c1ccccc1 (configuration not stated)	n	x	x	n
CS(=O)(=O)Nc1ccc(S(=O)(=O)N2CCOCC2)cc1	n	n	n	n
COc1ccc(C(=O)NC(NC(=O)c2ccc(OC)cc2)c2ccccc2F)cc1	n	n	n	n
CCOc1ccc2nc(NC(=S)NCc3ccccc3)sc2c1	n	n	n	n
Cc1ccc(-c2cc(=O)c3ccccc3[nH]2)cc1	n	n	n	n
CC#CC(=O)N1CCC(CO)(CCc2ccccc2)CC1	n	n	n	n
COCCNc1c(-c2cc3ccc(C)c(C)c3[nH]c2=O)nc2ccccn12	61.1	n	69.7	n
CC1CCC(C(C)C)C(OC(=O)Cn2c(-c3ccc(Cl)cc3)[n+](C)c3ccccc32)C1 (configuration not stated)	51	x	x	n
Cc1nonc1C(=O)N/N=C/c1ccc(O)cc1O	56	n	n	x
Cc1ccn2c(c1)nc(=S)n2C(=O)c1ccccc1	89	n	96	82
CCOc1ccc(C(=O)N/N=C/c2ccccc2[N+](=O)[O-])cc1	76	n	89	52
CCN(CC(=O)Nc1ccc2c(c1)OCCO2)CC(=O)Nc1ccc2c(c1)OCO2	n	n	n	n
Cn1c(/N=C/c2cccs2)nc2ccccc21	n	n	73.9	n
CCNC(=S)NNC(=O)c1cc(-c2cccc(OCC)c2)nc2ccccc12	n	n	58	n
CCOc1ccc(C(=O)Nc2cccc3ncccc23)cc1Cl	n	x	x	x
Cc1nc(Nc2nc3ccccc3o2)nc2c1CCC2	n	n	66	n
CC1CCCC(NC(=O)CSc2ccc(F)cc2)C1C (configuration not stated)	n	n	n	n
C[C@@H](NC(=O)c1ncn2c1c(=O)[nH]c1cccnc12)c1ccccc1	n	x	x	x
COc1ccc(CN2[C@@H](CC(=O)O)c3cc(C(F)(F)F)ccc3S2(=O)=O)cc1	n	x	x	x
O=C(Nc1ccccc1C(=O)N/N=C/c1ccco1)c1ccc(F)cc1	n	n	80	n
COc1ccccc1C(=O)Nc1nc(-c2ccc(S(=O)(=O)N3CCOCC3)cc2)cs1	76	n	n	n
SMILES	C8 TRAIL sens	FLuc act counter	FLuc inh counter	PPC-1+TRAIL kill
Cc1ccc(C(=O)NNC(=S)Nc2cccc3ccccc23)s1	n	n	57.5	n
COc1ccccc1C(=O)Nc1nc2ccccc2s1	91.4	x	x	x
Cc1ccccc1NC(=O)Cc1nc(COC(=O)c2ccc(S(C)(=O)=O)c([N+](=O)[O-])c2)cs1	54	x	x	x
O=C(Nc1cccc([N+](=O)[O-])c1)c1ccncc1	n	n	n	n
CC1CCN(C(=S)Nc2ccc(SC(F)F)cc2)CC1	n	n	66	n
O=C(Nc1ccc(Br)cc1F)c1ccc2c(c1)OCCO2	53.6	x	x	x
COc1ncccc1-c1nnn(-c2ccc(C)cc2)n1	n	n	66	n
COc1ccccc1NC(CC(=O)c1ccccc1)C(=O)OCC(=O)c1ccc(F)cc1 (configuration not stated)	67.6	n	n	n
Cc1ccc(-c2ccc(SCC(=O)NC3CCCC3)nn2)cc1	n	x	x	x
COc1ccc(NC(=O)c2cccc3c2C(=O)c2ccc(-c4ccc(F)cc4OCc4ccccc4)cc2S3(=O)=O)cc1	59.0	x	x	x
COc1ccc([C@@H]2[C@@H]3C(=O)N(C(C)(C)C)C(=O)[C@@H]3[C@]3(C)C(=O)N(c4cccc(C)c4)C(=O)N23)cc1	n	x	x	x
Cc1c(N=Cc2nc3ccccc3n2C)c(=O)n(-c2ccccc2)n1C	n	n	83	n
C[C@@H](NC(=O)c1ncn2c1c(=O)[nH]c1ccc(Br)cc12)c1ccccc1	69.0	x	x	x
Cc1cc(C)cc(N2C(N)=NC(N)=NC2c2cccc(Cl)c2)c1 (configuration not stated)	69	x	x	x
Cc1noc(C)c1C(=O)NC(C)C12CC3CC(CC(C3)C1)C2 (configuration not stated)	n	n	n	n
Cc1ccc2c(c1)c1ccc3c(c1n2C)C(=O)C=CC3=O	58	x	x	n
COc1ccc(NC(=O)N2CCc3ccccc32)cc1	56	n	85	n
COc1ccccc1N1CCN(C(=O)CSc2ncccc2-c2nc3ccccc3[nH]2)CC1	n	n	n	n
